Experimental data from ChEMBL document CHEMBL1133641, “A new class of potential chloroquine-resistance reversal agents for Plasmodia: syntheses and biological evaluation of 1-(3'-diethylaminopropyl)-3-(substituted phenylmethylene)pyrrolidines” (2000).

Legend:
[1] = system: Plasmodium yoelii nigeriensis; assay: In Vitro evaluation on percentage inhibition in Heme Oxygenase at concentration 100 (uM) of Cell-free parasite Plasmodium yoelii; assay type: functional
Outline: (§1)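 Heme oxygenase activity was measured as bilirubin formation in a post-mitochondrial fraction. The parasite enzyme came from cell-free P. yoelii, isolated from infected blood by density gradient centrifugation and saponin lysis. The host enzyme came from infected liver. Compounds were tested at 10–100 µM and preincubated for 10 min before the reaction was started.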

[2] = system: Plasmodium yoelii nigeriensis; assay: In Vitro inhibition of Heme Oxygenase in Cell-free parasite Plasmodium yoelii at concentration 50 uM; assay type: functional; outline: as §1
[3] = system: Plasmodium yoelii nigeriensis; assay: In Vitro inhibition of Heme Oxygenase in Cell-free parasite Plasmodium yoelii at concentration 100 uM; assay type: functional; outline: as §1
[4] = species: Mus musculus; assay: In Vitro evaluation on percentage inhibition in Heme Oxygenase at concentration 50 (uM) of infected host
Outline: (§2)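 Heme oxygenase from liver of P. yoelii-infected host, post-mitochondrial fraction, run as the host-enzyme counterpart to the cell-free parasite assay. Test compounds at 10-100 µM were preincubated in the assay system for 10 min before starting the reaction. Activity was followed by bilirubin formation and reported as percent inhibition.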

[5] = species: Mus musculus; assay: In Vitro evaluation on percentage inhibition in Heme Oxygenase at concentration 100 (uM) of infected host; outline: as §2

| SMILES | inhibition [1] | inhibition [2] | inhibition [3] | inhibition [4] | inhibition [5] |
| --- | --- | --- | --- | --- | --- |
| CN(C)CCCN1c2ccccc2Sc2ccc(Cl)cc21 | 100% | 85% |  |  |  |
| COc1ccc(CCN(C)CCCC(C#N)(c2ccc(OC)c(OC)c2)C(C)C)cc1OC (stereo unspecified) |  | 100% | 100% | 15% | 19% |
